In ChEMBL document CHEMBL4765405, “Design, synthesis and biological activities of novel pleuromutilin derivatives with a substituted triazole moiety as potent antibacterial agents” (Eur J Med Chem, 2020):
Converted amounts (≈) assume the structure as drawn.

What was measured:
Assay type in all cases: functional
Escherichia coli [1] = assay: Antibacterial activity against Escherichia coli ATCC 25922 after 24 hrs by CLSI based broth micro dilution method
Outline: (§1)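 CLSI broth microdilution MIC against S. aureus ATCC 43300 (MRSA), ATCC 29213, clinical isolates AD3 and 144 (Guangdong Province), and E. coli ATCC 25922; ATCC 43300 served as QC strain, with the CLSI quality control range as reference.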

Escherichia coli [2] = assay: Bactericidal activity against Escherichia coli ATCC 25922 preincubated 16 to 20 hrs followed by subculturing and measured after over night
Outline: (§2)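 MBC by CLSI broth microdilution on the same strain panel: S. aureus ATCC 43300, ATCC 29213, clinical isolates AD3 and 144, E. coli ATCC 25922; ATCC 43300 served as QC strain.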

Staphylococcus aureus [3] = assay: Antibacterial activity against Staphylococcus aureus 144 after 24 hrs by CLSI based broth micro dilution method
Outline: (§3)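 Broth microdilution run per CLSI. MRSA ATCC 43300 served as the QC strain, with the CLSI QC range as reference. S. aureus AD3 and 144 are clinical isolates from Guangdong Province. Pleuromutilin and tiamulin were run as reference drugs.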

Staphylococcus aureus [4] = assay: Antibacterial activity against Staphylococcus aureus ATCC 29213 after 24 hrs by CLSI based broth micro dilution method; outline: as §3
Staphylococcus aureus [5] = assay: Bactericidal activity against methicillin-resistant Staphylococcus aureus ATCC 43300 preincubated 16 to 20 hrs followed by subculturing and measured after over night
Outline: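 MBC determined by the CLSI broth microdilution method against MRSA ATCC 43300, with ATCC 43300 also serving as the QC strain. Pleuromutilin and tiamulin were reference drugs.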

Staphylococcus aureus [6] = assay: Bactericidal activity against Staphylococcus aureus 144 preincubated 16 to 20 hrs followed by subculturing and measured after over night; outline: as §2
Staphylococcus aureus [7] = assay: Bactericidal activity against Staphylococcus aureus ATCC 29213 preincubated 16 to 20 hrs followed by subculturing and measured after over night; outline: as §2
[8] = Ratio of MBC for bactericidal activity against methicillin-resistant Staphylococcus aureus ATCC 43300 to MIC for antibacterial activity against methicillin-resistant Staphylococcus aureus ATCC 4330
Staphylococcus aureus [9] = assay: Bactericidal activity against Staphylococcus aureus AD3 preincubated 16 to 20 hrs followed by subculturing and measured after over night; outline: as §2
Staphylococcus aureus [10] = assay: Antibacterial activity against methicillin-resistant Staphylococcus aureus ATCC 43300 after 24 hrs by CLSI based broth micro dilution method; outline: as §3
Staphylococcus aureus [11] = assay: Antibacterial activity against Staphylococcus aureus AD3 after 24 hrs by CLSI based broth micro dilution method; outline: as §1

Compound | MIC (Escherichia coli [1]) | MBC (Escherichia coli [2]) | MIC (Staphylococcus aureus [3]) | MIC (Staphylococcus aureus [4]) | MBC (Staphylococcus aureus [5]) | MBC (Staphylococcus aureus [6]) | MBC (Staphylococcus aureus [7]) | Ratio [8] | MBC (Staphylococcus aureus [9]) | MIC (Staphylococcus aureus [10]) | MIC (Staphylococcus aureus [11])
C=C[C@]1(C)C[C@@H](OC(=O)CSc2ccccc2NC(=O)Cn2cc(CN3CCN(c4cccc(C)c4)CC3)nn2)[C@]2(C)[C@H](C)CC[C@]3(CCC(=O)[C@H]32)[C@@H](C)[C@@H]1O | > 32 µg/mL | > 32 µg/mL | 1 µg/mL (≈ 1.28 µM) | 1 µg/mL (≈ 1.28 µM) | 1 µg/mL (≈ 1.28 µM) | 8 µg/mL (≈ 10.2 µM) | 2 µg/mL (≈ 2.55 µM) | 1 | 4 µg/mL (≈ 5.11 µM) | 1 µg/mL (≈ 1.28 µM) | 2 µg/mL (≈ 2.55 µM)
C=C[C@]1(C)C[C@@H](OC(=O)CSc2ccccc2NC(=O)Cn2cc(CN3CCOCC3)nn2)[C@]2(C)[C@H](C)CC[C@]3(CCC(=O)[C@H]32)[C@@H](C)[C@@H]1O | > 32 µg/mL | > 32 µg/mL | 1 µg/mL (≈ 1.44 µM) | 0.5 µg/mL (≈ 0.721 µM) | 1 µg/mL (≈ 1.44 µM) | 1 µg/mL (≈ 1.44 µM) | 0.5 µg/mL (≈ 0.721 µM) | 1 | 2 µg/mL (≈ 2.88 µM) | 0.5 µg/mL (≈ 0.721 µM) | 1 µg/mL (≈ 1.44 µM)
C=C[C@]1(C)C[C@@H](OC(=O)CSc2ccccc2NC(=O)Cn2cc(CN3CCC(CCO)CC3)nn2)[C@]2(C)[C@H](C)CC[C@]3(CCC(=O)[C@H]32)[C@@H](C)[C@@H]1O | > 32 µg/mL | > 32 µg/mL | 0.5 µg/mL (≈ 0.679 µM) | 0.5 µg/mL (≈ 0.679 µM) | 1 µg/mL (≈ 1.36 µM) | 0.5 µg/mL (≈ 0.679 µM) | 0.5 µg/mL (≈ 0.679 µM) | 1 | 1 µg/mL (≈ 1.36 µM) | 0.5 µg/mL (≈ 0.679 µM) | 1 µg/mL (≈ 1.36 µM)
C=C[C@]1(C)C[C@@H](OC(=O)CSc2ccccc2NC(=O)Cn2cc(CN3CCN(c4ccccc4)CC3)nn2)[C@]2(C)[C@H](C)CC[C@]3(CCC(=O)[C@H]32)[C@@H](C)[C@@H]1O | > 32 µg/mL | > 32 µg/mL | 1 µg/mL (≈ 1.3 µM) | 0.5 µg/mL (≈ 0.65 µM) | 0.5 µg/mL (≈ 0.65 µM) | 2 µg/mL (≈ 2.6 µM) | 0.5 µg/mL (≈ 0.65 µM) | 1 | 1 µg/mL (≈ 1.3 µM) | 0.5 µg/mL (≈ 0.65 µM) | 0.5 µg/mL (≈ 0.65 µM)
C=C[C@]1(C)C[C@@H](OC(=O)CSc2ccccc2NC(=O)Cn2cc(CN3CCCC(CO)C3)nn2)[C@]2(C)[C@H](C)CC[C@]3(CCC(=O)[C@H]32)[C@@H](C)[C@@H]1O (stereo partly specified) | > 32 µg/mL | > 32 µg/mL | 0.5 µg/mL (≈ 0.693 µM) | 0.5 µg/mL (≈ 0.693 µM) | 0.5 µg/mL (≈ 0.693 µM) | 0.5 µg/mL (≈ 0.693 µM) | 0.5 µg/mL (≈ 0.693 µM) | 1 | 1 µg/mL (≈ 1.39 µM) | 0.5 µg/mL (≈ 0.693 µM) | 0.5 µg/mL (≈ 0.693 µM)
C=C[C@]1(C)C[C@@H](OC(=O)CSc2ccccc2NC(=O)Cn2cc(CN3CCN(c4cccc(O)c4)CC3)nn2)[C@]2(C)[C@H](C)CC[C@]3(CCC(=O)[C@H]32)[C@@H](C)[C@@H]1O | > 32 µg/mL | > 32 µg/mL | 0.5 µg/mL (≈ 0.637 µM) | 0.25 µg/mL (≈ 0.318 µM) | 0.5 µg/mL (≈ 0.637 µM) | 1 µg/mL (≈ 1.27 µM) | 0.5 µg/mL (≈ 0.637 µM) | 1 | 0.5 µg/mL (≈ 0.637 µM) | 0.25 µg/mL (≈ 0.318 µM) | 0.25 µg/mL (≈ 0.318 µM)
C=C[C@]1(C)C[C@@H](OC(=O)CSc2ccccc2NC(=O)Cn2cc(CN3CCN(c4ccc(F)cc4)CC3)nn2)[C@]2(C)[C@H](C)CC[C@]3(CCC(=O)[C@H]32)[C@@H](C)[C@@H]1O | > 32 µg/mL | > 32 µg/mL | 1 µg/mL (≈ 1.27 µM) | 0.5 µg/mL (≈ 0.635 µM) | 1 µg/mL (≈ 1.27 µM) | 2 µg/mL (≈ 2.54 µM) | 0.5 µg/mL (≈ 0.635 µM) | 1 | 1 µg/mL (≈ 1.27 µM) | 1 µg/mL (≈ 1.27 µM) | 0.5 µg/mL (≈ 0.635 µM)
C=C[C@]1(C)C[C@@H](OC(=O)CSc2ccccc2NC(=O)Cn2cc(CN3CCN(c4ccccc4F)CC3)nn2)[C@]2(C)[C@H](C)CC[C@]3(CCC(=O)[C@H]32)[C@@H](C)[C@@H]1O | > 32 µg/mL | > 32 µg/mL | 1 µg/mL (≈ 1.27 µM) | 0.5 µg/mL (≈ 0.635 µM) | 2 µg/mL (≈ 2.54 µM) | 1 µg/mL (≈ 1.27 µM) | 1 µg/mL (≈ 1.27 µM) | 1 | 1 µg/mL (≈ 1.27 µM) | 1 µg/mL (≈ 1.27 µM) | 0.5 µg/mL (≈ 0.635 µM)
C=C[C@]1(C)C[C@@H](OC(=O)CO)[C@]2(C)[C@H](C)CC[C@]3(CCC(=O)[C@H]32)[C@@H](C)[C@@H]1O [PLEUROMULIN] |  |  | 2 µg/mL (≈ 5.28 µM) | 1 µg/mL (≈ 2.64 µM) | 4 µg/mL (≈ 10.6 µM) | 4 µg/mL (≈ 10.6 µM) | 2 µg/mL (≈ 5.28 µM) |  | 4 µg/mL (≈ 10.6 µM) | 2 µg/mL (≈ 5.28 µM) | 2 µg/mL (≈ 5.28 µM)
